# V1aR counter: counter-screen for oxytocin receptor agonists: human V1a receptor agonists; CHO-V1R cells, Fluo-8 calcium fluorescence, agonist mode; 0% DMSO, 100% 3 nM vasopressin; AID 2797; activation, % at 3 µM; 320,000 compounds, 0.25% hits;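 active means activation above the mean activation of all tested compounds plus 3 SD, per screening run, cut at about 20% in these data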;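 further: signal is peak over basal fluorescence ratio across a 100 second FLIPR read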
# TAAR1 antag: antagonists of human TAAR1; 360,000 compounds, 1.5% hits; CHO RD-HGA16 TAAR1, Fluo-8 calcium fluorescence, antagonist; AID 624466; Q96RJ0; inhibition, % at 3 µM;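 active means inhibition above a per-plate cutoff, the mean inhibition of test compounds on that plate plus 3 SD, cut at about 49% in these data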
#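 Assay system: CHO-derived RD-HGA16 cells stably expressing human TAAR1 plus Gα16. Timing: 140 s kinetic read after compound, 140 s after agonist. Technique: kinetic Fluo-8 calcium fluorescence measurement. Measure: % inhibition of agonist calcium response.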
# OXTR ag: human OXTR agonism. P30559. CHO-OTR cells, Fluo-8 calcium fluorescence; normalized: DMSO 0%, oxytocin 100%. 320,000 compounds, 0.32% hits. activation, % at 3 µM;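 active means activation above the mean of all tested compounds plus 3 SD, cutoff set per screening run, cut at about 20% in these data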;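 further: peak over basal fluorescence ratio from a 100 s FLIPR kinetic read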
# Target sequence (P30559 whole entry, looked up): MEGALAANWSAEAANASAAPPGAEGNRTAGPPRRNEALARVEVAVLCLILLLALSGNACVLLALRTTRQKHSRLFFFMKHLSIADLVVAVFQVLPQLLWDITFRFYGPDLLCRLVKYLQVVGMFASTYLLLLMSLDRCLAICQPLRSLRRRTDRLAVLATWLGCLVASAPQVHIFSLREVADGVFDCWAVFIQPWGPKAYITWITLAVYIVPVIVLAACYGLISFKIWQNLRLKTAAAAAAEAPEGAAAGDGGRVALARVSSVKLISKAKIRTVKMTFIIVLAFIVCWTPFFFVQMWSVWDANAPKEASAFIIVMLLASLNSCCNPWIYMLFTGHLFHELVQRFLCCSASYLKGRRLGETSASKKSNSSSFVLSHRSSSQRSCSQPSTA
# TAAR1 agonist: agonists of human TAAR1; Q96RJ0; 360,000 compounds, 0.99% hits; CHO RD-HGA16 TAAR1, Fluo-8 calcium fluorescence; vehicle wells 0%, saturating PEA agonist 100%; activation, % at 3 µM;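 active means activation above the mean activation of all test compounds in the run plus 3 SD, cut at about 38% in these data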
#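 System: CHO RD-HGA16 cells carrying human TAAR1 plus Gα16; Incubation: 17-24 h seeding, 75 min 37 °C dye, 30 min RT; Measured by: Fluo-8 fluorescence, 5 s baseline then 140 s kinetic read; Control set: DMSO and PEA EC100; Replication: single well for each compound.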
# OXTR potentiator: potentiates the human oxytocin receptor response | AID 2445 | P30559 | 320,000 compounds, 0.061% hits | activation, % at 3 µM | CHO-OTR cells, Fluo-8 calcium fluorescence, potentiator mode; 0% = oxytocin EC15, 100% = EC100;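 active means activation above that plate's cutoff, the mean activation of tested compounds plus 3 SD, cut at about 6.6% in these data, passing the limit was not always enough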
#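 Material: CHO-OTR cells, human receptor; compound dosing: single dose, 3.0 µM nominal final compound concentration; schedule: 6 min compound pre-incubation at room temperature, 100 s kinetic read; measured by: kinetic Fluo-8 calcium fluorescence; read-out basis: % activation vs EC15 and EC100 oxytocin; controls: EC15 oxytocin alone as 0%, 75 nM oxytocin as 100%; replicates: singlicate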
# TAAR1 ag confirm: confirmation of human TAAR1 agonists | shares compounds with TAAR1 agonist | CHO RD-HGA16 TAAR1, Fluo-8 calcium fluorescence; scaled: DMSO 0%, maximal phenethylamine 100% | activation, % at 3 µM | 2,400 compounds, 82% hits;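 active means activation above a cutoff set at the run's mean compound activation plus 3 SD, cut at about 39% in these data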
# Ga16 ag counter: nonselective agonism, TAAR1 counter-screen; shares compounds with TAAR1 agonist; CHO-Ga16 parental, Fluo-8 calcium fluorescence; normalized to maximal ATP response, DMSO zero; activation, % at 3 µM; 2,400 compounds, 50% hits; AID 651787;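 active means activation above the run cutoff, the mean activation over all tested wells plus 3 SD, cut at about 12% in these data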
# TAAR1 desensitize: counter-screen for human TAAR1 agonists: agonists that desensitize TAAR1; CHO RD-HGA16 hTAAR1, Fluo-8 calcium, beta-PEA response inhibition; inhibition, % at 3 µM; 2,400 compounds, 46% hits; shares compounds with TAAR1 agonist; AID 651951;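 active means inhibition above the run cutoff, the mean inhibition of all test compounds plus 3 SD, cut at about 49% in these data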;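 further: beta-PEA stimulus applied at its EC80; loss of beta-PEA calcium signal after compound pretreatment read as receptor desensitization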
# Ga16 nonsel ant: nonselective Ga16 antagonist in TAAR1 agonist counter-screen. 2,400 compounds, 39% hits. CHO-Ga16 ATP-induced calcium, Fluo-8 fluorescence. AID 651952. inhibition, % at 3 µM. shares compounds with TAAR1 agonist;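 active means inhibition above the plate's mean compound inhibition plus 3 SD, computed per plate, cut at about 22% in these data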
# A number is an active result; . = inactive; / = not tested or not shown. The list is not random: actives were taken first. Their share in the collection is about 2.3%.
SMILES,V1aR counter,TAAR1 antag,OXTR ag,TAAR1 agonist,OXTR potentiator,TAAR1 ag confirm,Ga16 ag counter,TAAR1 desensitize,Ga16 nonsel ant
CNC(=O)c1ccccc1NC(=O)c1cccc(S(=O)(=O)N2CCC(C)CC2)c1,.,.,.,.,.,/,/,/,/
CN1CCN(C2=Cc3ccccc3Sc3cc(F)c(Cl)cc32)CC1,.,.,.,46,.,38,16,.,24
C=CCN=C1NC(c2cccc(F)c2)C(C(=O)OC)=C(C)N1Cc1cccc(C(F)(F)F)c1 (configuration not stated),/,92,/,107,/,89,55,92,73
CS(=O)(=O)c1ccc(Nc2nc(C(N)Cc3ccccc3)cs2)cc1 (configuration not stated),/,.,/,47,/,75,.,.,.
Cc1cccc(-c2cc3nc(C)cc(N4CC(C)CC(C)C4)n3n2)c1 (configuration not stated),.,.,.,70,.,82,.,.,.
Cc1ccc(S(=O)(=O)n2nc(OC(=O)c3ccco3)cc2N)cc1,.,.,.,.,.,/,/,/,/
O=C1CC(c2ccccc2)CC(O)=C1C=NCCc1ccccc1 (configuration not stated),.,.,.,67,.,72,.,.,.
CC1(C(=O)NS(=O)(=O)c2ccccc2Cl)CCN1C(=O)CCc1ccccc1 (configuration not stated),/,.,/,.,/,/,/,/,/
COc1ccc(CNC(=O)[C@@H](Cc2ccccc2)NC(=O)[C@H]2O[C@@H](n3ccc(=O)[nH]c3=O)[C@H](O)[C@@H]2O)cc1,/,.,/,.,/,/,/,/,/
O=S(=O)(NC1=NCCC1)c1ccc(F)cc1F,.,.,.,.,.,/,/,/,/
OCCNc1nc(Nc2ccccc2)nc(Nc2ccccc2)n1,.,.,.,.,.,/,/,/,/
O=C(Nc1ncc(S(=O)(=O)c2ccc([N+](=O)[O-])cc2)s1)c1cccc2ccccc12,27,94,32,128,.,129,88,105,79
O=C(COC(=O)CCC1CCCC1)Nc1ccc(Cl)cn1,.,.,.,46,.,.,.,.,.
O=C1Nc2ccccc2/C1=N/c1sc2c(c1C(=O)NCCc1ccccc1)CCCC2,.,71.3,.,82.9,.,49.9,18.8,.,22.2
CCCOc1ccc(C(=O)N2CCCc3ccccc32)cc1,.,.,.,.,.,/,/,/,/
COc1cccc(-c2cc(C(=O)Nc3cnn(Cc4ccc(F)cc4)c3)no2)c1,.,.,.,46.0,.,.,.,.,23.2
Cc1cc(-c2cc(C(=O)Nc3ccccc3)on2)nc(NCC2CC2)n1,.,.,.,.,.,/,/,/,/
O=C(COC(=O)Cc1c[nH]c2ccccc12)Nc1ccccc1,.,.,.,.,.,/,/,/,/
Cc1ccc(NC(=O)COc2ccccc2)cc1S(=O)(=O)N1CCCCCC1,.,.,.,.,.,/,/,/,/
COCCNc1nc(NCc2ccccc2)nc2ccsc12,/,104,/,153,/,123,103,107,102
CCc1ccc(N2CN(CCc3ccccc3)CNC2=S)cc1,.,59,.,95,.,83,.,68,.
COc1ccc(-c2nnc(SCC(=O)N3CCc4ccccc4C3)o2)cc1,.,.,.,.,.,/,/,/,/
Cc1cc(NC2CCCCC2)nc(NCc2ccccc2)n1,.,.,.,67,.,76,52,59,39
NC(Cc1ccccc1)c1csc(Nc2ccc(C(=O)NCCO)cc2)n1 (configuration not stated),/,.,/,45,/,76,.,58,.
Cc1ccc(N2CN(CCC3=CCCCC3)CNC2=S)cc1,.,.,.,49,.,56,.,.,.
COc1cccc([C@@H](NC(=O)C(F)(F)F)[C@@H]2CCCC=C2c2ccccc2)c1,/,.,/,.,/,/,/,/,/

# Compound activity (PubChem)
